Source: PubChem BioAssay AID1937 (Sanford-Burnham Center for Chemical Genomics, 2009)

Tested on: Mouse plasma protein binding, RED dialysis, LC/MS/MS
Assay: fraction bound to mouse plasma proteins – biochemical, rapid equilibrium dialysis, LC/MS/MS, ADME assay, late-stage follow-up (AID 1937)
Details: stronger effect = higher value
Summary of the method: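 Material: mouse plasma in RED dialysis device; buffer or medium: Isotonic phosphate-buffered saline, pH 7.4, as dialysis buffer; doses: two final plasma concentrations, 1 µM and 10 µM, with 0.1% DMSO; incubation: dialysis for 4 h at 37 °C with shaking; signal: LC/MS/MS of both dialysis chambers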

plasma protein bound (at 1 µM): 99.8%
plasma protein bound (bound, at 10 µM): 99.8%
SMILES: CC1Cc2cc(S(=O)(=O)N3CCN(c4ccc(Cl)cc4)CC3)ccc2N1C(=O)C1CC1 (configuration not stated)
